High-throughput results: PubChem BioAssay, The Scripps Research Institute Molecular Screening Center
Wee1 degr inh: human Wee1 degradation inhibition, primary screen; P30291; HeLa Luc-Wee1K328M stability, luciferase luminescence; 100% = proteasome inhibitor MG132 effect; reporter increase, % at 5 µM; 220,000 tested, 1.2% active; AID 1321;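 active = activation above the mean of all tested compounds plus 3 SD, set per screening run, cut at about 8.8% in these data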;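 note: cells exposed to compound for 20 h before luminescence read; 0% = DMSO alone and 100% = MG132 at 30 µM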
NPY Y2 blocker: blocks the human neuropeptide Y Y2 receptor; NPY-Y2 expressing cells, antagonist mode; inhibition, % at 2.7 µM; 140,000 tested, 0.99% active; AID 793; in the data active = inhibition above about 17%;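 note: 0% = vehicle with agonist challenge and 100% = reference antagonist with challenge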
Target sequence (P49146 whole entry, looked up): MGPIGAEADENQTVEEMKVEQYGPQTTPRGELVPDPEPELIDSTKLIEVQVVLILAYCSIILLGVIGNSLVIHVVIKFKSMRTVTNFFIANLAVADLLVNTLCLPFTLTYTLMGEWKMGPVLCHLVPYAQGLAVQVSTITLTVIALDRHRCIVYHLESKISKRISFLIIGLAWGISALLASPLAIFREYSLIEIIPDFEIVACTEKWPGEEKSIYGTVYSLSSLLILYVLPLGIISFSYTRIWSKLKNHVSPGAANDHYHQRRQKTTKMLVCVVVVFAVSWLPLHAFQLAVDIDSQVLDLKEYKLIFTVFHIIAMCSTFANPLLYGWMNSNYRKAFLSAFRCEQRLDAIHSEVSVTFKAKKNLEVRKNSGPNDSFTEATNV
NPY-Y1 antag: NPY-Y1 (human) receptor antagonism | P25929 | HEK293-CNG Y1 cells, membrane potential fluorescence; NPY at EC95, then isoproterenol | 200,000 tested, 1% active | AID 1040 | inhibition, % at 3.6 µM;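 active = inhibition above the campaign mean inhibition of all tested compounds plus 3 SD, cut at about 20% in these data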;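 note: 0% = DMSO wells given NPY plus isoproterenol and 100% = isoproterenol alone without NPY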
Target sequence (P25929 whole entry, looked up): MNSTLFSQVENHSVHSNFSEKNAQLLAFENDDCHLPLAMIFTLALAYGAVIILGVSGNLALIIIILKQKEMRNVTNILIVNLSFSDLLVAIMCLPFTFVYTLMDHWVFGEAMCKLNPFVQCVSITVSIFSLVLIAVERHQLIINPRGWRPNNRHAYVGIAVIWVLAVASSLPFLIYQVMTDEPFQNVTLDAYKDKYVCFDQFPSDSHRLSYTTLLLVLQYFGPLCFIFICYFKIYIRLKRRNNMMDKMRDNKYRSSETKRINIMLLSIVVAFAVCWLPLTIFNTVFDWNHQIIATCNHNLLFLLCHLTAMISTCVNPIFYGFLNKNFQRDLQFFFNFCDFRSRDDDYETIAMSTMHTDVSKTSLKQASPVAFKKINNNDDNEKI
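material = HEK293 cells with Y1 receptor plus CNG channel | also added = NPY 25 nM then isoproterenol 1 µM plus Ro 20-1724 25 µM | schedule = dye 3 h, compound 60 min room temperature, stimulation 45 min | measured by = membrane potential fluorescence | benchmarks = high control isoproterenol alone, low control NPY with isoproterenol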
NPY-Y2 PAM-ag: human NPY-Y2 potentiation or agonism, primary screen; P49146; cells expressing NPY-Y2, potentiator/agonist read-out; activation, % at 3.6 µM; 220,000 tested, 0.45% active; AID 1359; in the data active = activation above about 27%;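 note: cells stimulated with NPY near EC25 plus isoproterenol at EC100; 0% = vehicle plus submaximal agonist and 100% = vehicle plus saturating agonist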
Hsp70 act: Hsp70 transcriptional activation, primary screen. HeLa Hsp70 promoter luciferase reporter, luminescence; scaled: vehicle 0, proteasome-inhibitor control 100%. activation, % at 10 µM. AID 1203. 200,000 tested, 0.04% active;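 active = activation above the mean across all tested compounds plus 3 SD, cutoff set per campaign, cut at about 5.5% in these data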;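 note: 100% = MG132 at 30 µM as the positive control and 0% = DMSO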
NPY1 pot ag: potentiators or agonists of human neuropeptide Y receptor Y1. NPY-Y1 expressing cells, potentiator/agonist activation. activation, % at 3.6 µM. 220,000 tested, 0.37% active; in the data active = activation above about 33%, passing the limit was not always enough;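 note: cells stimulated with NPY at EC10 then isoproterenol at EC100; 0% = low agonist plus stimulus and 100% = saturating agonist plus stimulus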
Wee1 stab conf: human Wee1 degradation inhibition, confirmation; shares compounds with Wee1 degr inh; HeLa Luc-Wee1K328M degradation, luminescence; vehicle 0%, proteasome-blocked wells 100%; activation, % at 5 µM; 1,100 tested, 4% active; in the data active = activation above about 8.9%
Starred values were filed as active, the others as inactive. Most compounds without a hit are left out; they make up all but 3% or so of the library.

What do the screens show for `CC(=O)C1=C(O)C(=O)N(c2nccs2)C1c1ccc(F)cc1` (stereo not given)?
Wee1 degr inh: -1.6; NPY Y2 blocker: 1.8; NPY-Y1 antag: -3.4; NPY-Y2 PAM-ag: -12.6; Hsp70 act: -0.5; NPY1 pot ag: 5.6

How did CCC(=O)N(Cc1ccco1)c1nc(-c2ccccc2)cs1 do in these assays?
Wee1 degr inh: 6.5; NPY Y2 blocker: 9.8; NPY-Y1 antag: 9.5; NPY-Y2 PAM-ag: 7.9; Hsp70 act: 1.7; NPY1 pot ag: -10.6

What do the screens show for `O=C(CSc1nc2ccccc2c(=O)n1Cc1ccc(Cl)cc1)NCc1cccs1`?
Wee1 degr inh: 3.8; NPY Y2 blocker: 12.9; NPY-Y1 antag: -0.9; NPY-Y2 PAM-ag: 2.7; Hsp70 act: -0.2; NPY1 pot ag: 6.6

What do the screens show for `Cc1c(N/N=C(\C#N)C(=O)c2ccc(Cl)cc2)c(=O)n(-c2ccccc2)n1C`?
Wee1 degr inh: -1.7; NPY Y2 blocker: 2.2; NPY-Y1 antag: 2.8; NPY-Y2 PAM-ag: -13.3; Hsp70 act: -0.4; NPY1 pot ag: -3.7

What do the screens show for `CC(C)C(=O)Nc1nnc(Cc2c[nH]c3ccccc23)s1`?
Wee1 degr inh: 1.7; NPY-Y2 PAM-ag: 1.2; NPY1 pot ag: -7.0

What do the screens show for `COc1ccc(-n2cnnc2SCC(=O)N2CCN(c3ccccc3)CC2)cc1`?
Wee1 degr inh: 0.7; NPY Y2 blocker: -1.5; NPY-Y1 antag: -1.7; NPY-Y2 PAM-ag: 7.8; Hsp70 act: -0.2; NPY1 pot ag: -9.7

Results for COc1ccc(Nc2nc(N)nc(CSc3nccn3C)n2)cc1 ?
Wee1 degr inh: 11.7*; NPY-Y1 antag: -5.6; NPY-Y2 PAM-ag: -10.0; Hsp70 act: 0.3; NPY1 pot ag: 18.7; Wee1 stab conf: 1.3

What do the screens show for `N#Cc1nc(Cc2cccc3ccccc23)oc1N1CCCCC1`?
Wee1 degr inh: -0.1; NPY Y2 blocker: 4.4; NPY-Y1 antag: -1.4; NPY-Y2 PAM-ag: -6.2; Hsp70 act: -0.3; NPY1 pot ag: 21.9

Results for CC(=O)O/N=C/c1c(NCc2ccccc2)nc2c(C)cccn2c1=O ?
Wee1 degr inh: 12.3*; NPY-Y2 PAM-ag: -14.9; NPY1 pot ag: -14.3; Wee1 stab conf: 2.2

How did Cc1ccc2nc(SCC(=O)NCC3CCCO3)c(C#N)cc2c1 (stereo not given) do in these assays?
Wee1 degr inh: 11.5*; NPY Y2 blocker: 0.0; NPY-Y1 antag: -0.3; NPY-Y2 PAM-ag: 6.6; Hsp70 act: -0.2; NPY1 pot ag: -5.5; Wee1 stab conf: 2.6

How did CC(=O)Nc1cccc(-c2csc(Nc3ncccn3)n2)c1 do in these assays?
Wee1 degr inh: 13.3*; NPY-Y1 antag: -4.8; NPY-Y2 PAM-ag: -5.5; Hsp70 act: 0.3; NPY1 pot ag: 6.5; Wee1 stab conf: 5.2

What do the screens show for `O=C(Nc1cccc([N+](=O)[O-])c1)Nc1ccc2c(c1)OCCO2`?
Wee1 degr inh: 16.7*; NPY-Y1 antag: 7.1; NPY-Y2 PAM-ag: -12.2; Hsp70 act: 0.2; NPY1 pot ag: -7.2; Wee1 stab conf: 3.5

What do the screens show for `CC1(C)Cc2nc3sc4c(SCC(=O)NCc5ccccc5)ncnc4c3cc2CO1`?
Wee1 degr inh: 13.5*; NPY Y2 blocker: 2.8; NPY-Y1 antag: -2.2; NPY-Y2 PAM-ag: 5.7; Hsp70 act: 0.0; NPY1 pot ag: 2.8; Wee1 stab conf: 0.1

Results for CN(Cc1cc2ccccc2[nH]c1=O)S(C)(=O)=O ?
Wee1 degr inh: 13.2*; NPY Y2 blocker: 2.0; NPY-Y1 antag: 3.5; NPY-Y2 PAM-ag: 6.5; Hsp70 act: 0.2; NPY1 pot ag: 12.8; Wee1 stab conf: -1.4

Results for COc1cc(CNc2ccc(N3CCN(C(C)=O)CC3)cc2)ccc1OCc1ccc(F)cc1 ?
Wee1 degr inh: 11.6*; NPY-Y1 antag: -3.7; NPY-Y2 PAM-ag: 5.0; Hsp70 act: -0.2; NPY1 pot ag: 2.1; Wee1 stab conf: 3.0

What do the screens show for `NS(=O)(=O)c1ccc(NC(=O)CSc2nc3ccccc3[nH]2)cc1`?
Wee1 degr inh: 11.3*; NPY-Y1 antag: 0.0; NPY-Y2 PAM-ag: -2.6; Hsp70 act: -0.1; NPY1 pot ag: 7.4; Wee1 stab conf: 2.2

What do the screens show for `O=C1CCC/C(=N/NC(=O)c2ccc(CN3c4cccc5cccc(c45)S3(=O)=O)cc2)C1`?
Wee1 degr inh: -1.2; NPY Y2 blocker: 1.6; NPY-Y1 antag: 1.1; NPY-Y2 PAM-ag: -3.6; Hsp70 act: -0.2; NPY1 pot ag: -15.7

What do the screens show for `CCN(CC)S(=O)(=O)c1cc(C(=O)Nc2ccncc2)ccc1Cl`?
Wee1 degr inh: 2.4; NPY Y2 blocker: 5.5; NPY-Y1 antag: -8.1; NPY-Y2 PAM-ag: 2.6; Hsp70 act: -0.2; NPY1 pot ag: -0.4

Results for Brc1cccc(CNc2nc3ccccc3n2CCN2CCCCC2)c1 ?
Wee1 degr inh: -1.5; NPY-Y2 PAM-ag: -11.1; NPY1 pot ag: 0.5

How did O=C(c1coc(=O)c(Br)c1)N1CCCc2ccccc21 do in these assays?
Wee1 degr inh: -0.6; NPY Y2 blocker: 0.6; NPY-Y1 antag: 10.3; NPY-Y2 PAM-ag: -8.8; Hsp70 act: -0.3; NPY1 pot ag: 5.6

What do the screens show for `O=C(Nc1cc(Cl)cc(Cl)c1)N1CCCN(Cc2ccccc2)CC1`?
Wee1 degr inh: 0.6; NPY-Y2 PAM-ag: -12.8; NPY1 pot ag: 6.5

How did CCOC(=O)c1c(NC(=O)CC2SC(N)=NC2=O)sc(C)c1C (stereo not given) do in these assays?
Wee1 degr inh: 7.3; NPY-Y1 antag: 2.4; NPY-Y2 PAM-ag: -0.4; Hsp70 act: 0.1; NPY1 pot ag: 7.5

What do the screens show for `C(=N\Nc1nc2ccccc2s1)/c1cccs1`?
Wee1 degr inh: 14.4*; NPY Y2 blocker: 1.4; NPY-Y1 antag: -4.5; NPY-Y2 PAM-ag: 2.9; Hsp70 act: 0.3; NPY1 pot ag: 4.7; Wee1 stab conf: 5.2

What do the screens show for `CC(NC(=O)COC(=O)C1CSC2(C)CCC(=O)N12)C12CC3CC(CC(C3)C1)C2` (stereo not given)?
Wee1 degr inh: 12.2*; NPY-Y1 antag: 16.0; NPY-Y2 PAM-ag: -2.5; Hsp70 act: -0.2; NPY1 pot ag: -4.8; Wee1 stab conf: 0.4

What do the screens show for `CN(C)c1ccc(/C=C/c2nnnn2-c2ccccc2)cc1`?
Wee1 degr inh: 11.7*; NPY Y2 blocker: 3.7; NPY-Y1 antag: 4.4; NPY-Y2 PAM-ag: 6.6; Hsp70 act: -0.2; NPY1 pot ag: -25.8; Wee1 stab conf: 4.3

How did CNC(=O)n1cc(C)c(-c2cccs2)n1 do in these assays?
Wee1 degr inh: 0.3; NPY-Y2 PAM-ag: -2.3; NPY1 pot ag: 3.5

Results for O=C(/C=N\O)NCCCNCc1ccccc1 ?
Wee1 degr inh: 15.7*; NPY Y2 blocker: 2.5; NPY-Y1 antag: -7.2; NPY-Y2 PAM-ag: -0.8; Hsp70 act: -0.5; NPY1 pot ag: 3.1; Wee1 stab conf: 0.8
